ZTA counter: counter-screen for EBNA-1 inhibitors: inhibitors of Epstein-Barr virus ZTA | AID 2234 | P03206 | 0.15% of 320,000 active | inhibition, % at 11 µM | ZTA-DNA binding, fluorescence polarization; in the data active = inhibition above about 33%
Target sequence (P03206 whole entry, looked up): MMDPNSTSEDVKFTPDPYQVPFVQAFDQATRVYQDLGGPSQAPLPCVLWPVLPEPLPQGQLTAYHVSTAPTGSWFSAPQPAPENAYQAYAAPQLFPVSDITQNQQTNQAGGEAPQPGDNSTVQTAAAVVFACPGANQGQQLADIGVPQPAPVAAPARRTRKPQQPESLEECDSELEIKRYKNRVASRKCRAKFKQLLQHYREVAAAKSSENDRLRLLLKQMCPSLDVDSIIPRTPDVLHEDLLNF
Apaf1 inhib: inhibitors of human Apaf-1 apoptosome, primary screen, biochemical, DEVD-Rh110 fluorescence, uHTS | Apoptotic protease-activating factor 1 (Homo sapiens), O14727 | reconstituted apoptosome caspase-3 activity | inhibition, % at 20 µM | 0.71% of 330,000 active | AID 489030, 2010; active = inhibition of at least 40% at 20 µM;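 note: plate controls were DMSO wells for no effect and DEVD-CHO caspase inhibitor wells for full effect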
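Assay system – apoptosome proteins · Medium – Hepes buffer, pH 7.5 · Also added – cytochrome c with DEVD-Rh110 · Timing – 30 min compound preincubation, 50 min activation, room temperature · Detection – Rh110 fluorescence, excitation 480 nm, emission 540 nm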
EBNA-1 inh: EBNA-1 DNA-binding inhibitors, primary screen, biochemical, fluorescence polarization | inhibition, % at 14.8 µM | 0.34% of 300,000 active | AID 1950, 2009; in the data active = inhibition above about 28%
PREPL inhibitor: PREPL enzyme inhibitors, primary screen, biochemical, fluorescence polarization. recombinant PREPL, fluorescence polarization activity-based probe. 0.68% of 320,000 active. Prolyl endopeptidase-like (Homo sapiens), Q4J6C6. AID 2751, 2010. inhibition, % at 5.96 µM; in the data active = inhibition above about 43%;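 note: 0% = enzyme with DMSO and 100% = wells lacking enzyme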
UBC13 inh: UBC13 polyubiquitin chain formation inhibitors, primary screen, biochemical, TR-FRET, uHTS | 0.47% of 330,000 active | inhibition, % at 20 µM; in the data active = inhibition above about 45%, passing the limit was not always enough
Target sequence (P61088 whole entry, looked up): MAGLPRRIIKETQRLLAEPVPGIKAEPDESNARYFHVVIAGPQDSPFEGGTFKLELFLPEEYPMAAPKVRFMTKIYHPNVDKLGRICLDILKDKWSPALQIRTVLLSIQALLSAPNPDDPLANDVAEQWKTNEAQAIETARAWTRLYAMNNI
EBNA-1 confirm: EBNA-1 DNA-binding inhibitors, retest, confirmation, biochemical, fluorescence polarization, triplicate; shares compounds with EBNA-1 inh; inhibition, % at 14.8 µM; Recombinant EBNA-1 DBD, Cy5-DNA fluorescence polarization; 35% of 830 active;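 active = mean inhibition across replicates above a set limit taken from the earlier primary screen, cut at about 28% in these data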;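 note: plate controls were EBNA-1 protein with DMSO for no effect and wells lacking EBNA-1 for full effect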
ZTA counter trip: EBV Zta DNA binding inhibitors, counter-screen for EBNA-1 inhibitor project, biochemical, fluorescence polarization, triplicate. inhibition, % at 11.1 µM. shares compounds with EBNA-1 inh. 830 tested, under 10 active. Zta-ZRE DNA binding, Cy5 fluorescence polarization;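 active = mean inhibition over triplicates above a set limit taken from the primary EBNA-1 screen, cut at about 37% in these data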;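 note: purified full length Zta protein with Cy5 labeled ZRE DNA probe; 0% = Zta with DMSO and 100% = wells lacking Zta protein; inhibitors lower polarization by freeing the labeled DNA probe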
Starred values were filed as active, the others as inactive. This is a sample that favours compounds with a hit; in the whole collection about 1.7% have one here.

What do the screens show for `CS(=O)(=O)c1ccc(Cl)c(NC(=O)Cc2c(F)cccc2Cl)c1`?
ZTA counter: -6.0; Apaf1 inhib: -7.6; EBNA-1 inh: 43.9*; PREPL inhibitor: 11.8; UBC13 inh: 1.4; EBNA-1 confirm: 30.5*; ZTA counter trip: -11.8

What do the screens show for `OC(c1cc(-c2ccc(C(F)(F)F)cc2)nc(C(F)(F)F)c1)C1CCCCN1` (stereo not given)?
ZTA counter: 12.1; Apaf1 inhib: 26.5; EBNA-1 inh: 7.5; PREPL inhibitor: -119.0; UBC13 inh: 42.7

How did CCOC(=O)c1cnc2c(C)cc(Cl)cc2c1N1CCN(C)CC1 do in these assays?
ZTA counter: 1.9; Apaf1 inhib: 2.7; EBNA-1 inh: 2.7; PREPL inhibitor: 8.7; UBC13 inh: -1.1

How did Cc1ccc(-c2nc3ccccc3o2)cc1NC(=S)NC(=O)c1cccs1 do in these assays?
ZTA counter: 5.2; Apaf1 inhib: -1.0; EBNA-1 inh: 35.6*; PREPL inhibitor: 4.5; UBC13 inh: 5.0; EBNA-1 confirm: 16.3; ZTA counter trip: 1.4

How did CC(Oc1ccc(Cl)cc1Cl)C(=O)NNC(=O)[C@@H]1CCCC[C@@H]1C(=O)O (stereo not given in full) do in these assays?
ZTA counter: 0.1; Apaf1 inhib: -5.9; EBNA-1 inh: 0.3; PREPL inhibitor: -32.5; UBC13 inh: -6.0

Results for CCNC(=S)N/N=C/c1c(C)nn(-c2cccc(Cl)c2)c1Cl ?
ZTA counter: 12.5; Apaf1 inhib: -0.1; EBNA-1 inh: 57.2*; PREPL inhibitor: -5.7; UBC13 inh: 9.1; EBNA-1 confirm: 48.3*; ZTA counter trip: -0.1

How did O=C(Nc1nnc(CC(c2ccccc2)c2ccccc2)s1)c1ccco1 do in these assays?
ZTA counter: -13.3; Apaf1 inhib: 2.8; EBNA-1 inh: 37.4*; PREPL inhibitor: -53.4; UBC13 inh: 3.0; EBNA-1 confirm: 18.2; ZTA counter trip: 5.3

How did O=C(CCC1COc2ccccc2O1)Nc1ccc(Cl)cn1 (stereo not given) do in these assays?
ZTA counter: 14.5; Apaf1 inhib: -7.0; EBNA-1 inh: 5.5; PREPL inhibitor: -23.1; UBC13 inh: 1.9

Results for COc1ccc(Nc2nc(N(C)c3ccccc3)nc(N)c2[N+](=O)[O-])cc1 ?
ZTA counter: 13.7; Apaf1 inhib: 1.2; EBNA-1 inh: 34.1*; PREPL inhibitor: -8.8; UBC13 inh: -2.4; EBNA-1 confirm: 40.3*; ZTA counter trip: 0.1

How did CN1C(=O)c2cccc3c(S(N)(=O)=O)ccc1c23 do in these assays?
ZTA counter: 7.4; Apaf1 inhib: -13.5; EBNA-1 inh: -3.1; PREPL inhibitor: -4.2; UBC13 inh: 0.0

What do the screens show for `O=C(CC1Nc2ccccc2NC1=O)Nc1cc(Cl)cc(Cl)c1` (stereo not given)?
ZTA counter: -5.3; Apaf1 inhib: 24.2; EBNA-1 inh: -3.8; PREPL inhibitor: 0.3; UBC13 inh: 1.0

What do the screens show for `O=C(CN(Cc1ccc2c(c1)OCO2)C(=O)CSc1nc2ccccc2o1)NC1CCCCC1`?
ZTA counter: -6.4; Apaf1 inhib: 29.7; EBNA-1 inh: -6.1; PREPL inhibitor: 5.5; UBC13 inh: 4.9

How did O=C(OCCN1C(=O)c2ccccc2C1=O)c1ccccc1 do in these assays?
ZTA counter: 19.2; Apaf1 inhib: 0.6; EBNA-1 inh: 46.2*; PREPL inhibitor: 24.3; UBC13 inh: 24.3; EBNA-1 confirm: -11.6; ZTA counter trip: 6.3

How did N/C(=N\O)c1ccc(NC(=O)c2ccc(Br)o2)cc1 do in these assays?
ZTA counter: 10.1; Apaf1 inhib: -1.2; EBNA-1 inh: 9.5; PREPL inhibitor: 1.3; UBC13 inh: 4.9

Results for CCOc1cc(/C=N/NC(=O)C(=O)N/N=C/c2ccc(O)c(OCC)c2)ccc1O ?
ZTA counter: 7.7; Apaf1 inhib: 0.4; EBNA-1 inh: 27.7*; PREPL inhibitor: 5.1; UBC13 inh: -12.3; EBNA-1 confirm: 23.1; ZTA counter trip: -5.6

Results for Cc1ccc2nc(-c3ccc(NC(=O)CN4C(=O)NC(C)(c5ccc(OC(F)F)cc5)C4=O)cc3)sc2c1 (stereo not given) ?
ZTA counter: 7.5; Apaf1 inhib: -13.1; EBNA-1 inh: 39.7*; PREPL inhibitor: -5.1; UBC13 inh: 9.1; EBNA-1 confirm: 18.1; ZTA counter trip: 8.7

Screens as filed in PubChem BioAssay.
